Test results as given in ChEMBL document CHEMBL4316637, “Highly Modified Lanostane Triterpenes from Fruiting Bodies of the Basidiomycete Tomophagus sp” (J Nat Prod, 2019).
≈ marks a conversion by molar mass, not a printed value.

Key:
[1] = test system: Mycobacterium tuberculosis; assay: Antitubercular activity against Mycobacterium tuberculosis H37Ra by GFP based microplate assay; type: functional
How it was run: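 Whole-cell assay on M. tuberculosis H37Ra growth, read by green fluorescent protein signal in microplates; activity given as MIC in μg/mL.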

Plasmodium falciparum = assay: Antimalarial activity against Plasmodium falciparum K1 infected in human type A+ erythrocytes incubated for 24 hrs followed by [G-3H]-hypoxanthine incorporation and measured after 18 hrs by liquid scintillation counting method; type: functional, organism-based
How it was run: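 P. falciparum K1 (multidrug-resistant strain), tested in duplicate with the microculture radioisotope technique; IC50 derived.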

Vero = assay: Cytotoxicity against African green monkey Vero cells by GFP based microplate assay; type: cell-based; details: Chlorocebus sabaeus
How it was run: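 Vero cells (nonmalignant African green monkey kidney […]) tested with a green fluorescent protein microplate assay.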

Row | SMILES | MIC [1] | IC50 (Plasmodium falciparum) | IC50 (Vero)
1 | CC1=CC[C@@H]([C@@H](C)[C@H]2CC[C@@]3(C)[C@@]45CC[C@@H](C(C)(C)O4)[C@]4(CCC(=O)OC4)C5=CC[C@]23C)OC1=O | > 50 µg/mL | > 21 µM | 98 µM
2 | CC1=CC[C@@H]([C@@H](C)[C@H]2CC[C@@]3(C)C4=C(CC[C@]23C)[C@@]2(C)[C@H](O)C[C@H](O)C(C)(C)[C@@H]2CC4)OC1=O | > 50 µg/mL | > 21 µM | > 106 µM
3 | CC(=O)O[C@]12CCC(=O)OC(C)(C)[C@@H]1CCC1=C2CC[C@]2(C)[C@@H]([C@H](C)[C@@H]3CC=C(C)C(=O)O3)CC[C@@]12C | > 50 µg/mL | > 19 µM | > 95 µM
4 | CC1=CC[C@@]2(OC1=O)O[C@H]1O[C@H]3C[C@@]14[C@H](CC[C@@]4(C)C1=C3C=C3C=CC(=O)OC(C)(C)[C@@H]3CC1)[C@@H]2C | > 50 µg/mL | > 20 µM | > 102 µM
5 | COC(=O)CC[C@]1(COC(C)=O)C2=CC[C@]3(C)[C@@H]([C@H](C)[C@H]4OC(=O)C(C)=C[C@@H]4O)CC[C@@]3(C)C2=CC[C@H]1C(C)(C)O | > 50 µg/mL | 6.3 µM | 32 µM
6 | CC(=O)O[C@]12CCC(=O)OC(C)(C)[C@@H]1CCC1=C2CC[C@]2(C)[C@@H]([C@H](C)[C@H]3OC(=O)C(C)=C[C@@H]3O)CC[C@@]12C | > 50 µg/mL | > 18 µM | > 92 µM
7 | CC(=O)[C@H]1C[C@@H](O)[C@@]2(C)C3=C(C=C4C=CC(=O)OC(C)(C)[C@@H]4CC3)[C@@H](O)C[C@]12C | > 50 µg/mL | > 25 µM | > 125 µM
8 | CC1=CC[C@@H]([C@@H](C)[C@H]2CC[C@@]3(C)C4=C(CC[C@]23C)C[C@@]2(O)C=CC(=O)OC(C)(C)[C@@H]2CC4)OC1=O | > 50 µg/mL | 19 µM | 45 µM
9 | CC(=O)O[C@@H]1C[C@H]([C@H](C)[C@@H]2CC=C(C)C(=O)O2)[C@@]2(C)CC(=O)C3=C(CC[C@@H]4C(=C3)C=CC(=O)OC4(C)C)[C@]12C | 50 µg/mL (≈ 93.2 µM) | 10 µM | 92 µM
10 | Cc1c2ccncc2c(C)c2c1[nH]c1ccccc12 [ELLIPTECINE] |  |  | 3.1 µM
11 | CC(=O)O[C@@H]1C[C@H]([C@H](C)[C@@H]2CC=C(C)C(=O)O2)[C@@]2(C)CCC3=C(CC[C@@H]4C(=CCC(=O)OC4(C)C)C3)[C@]12C | > 50 µg/mL | 12 µM | 94 µM
12 | CC(=O)OC[C@]12CC[C@H](O)C(C)(C)[C@@H]1CCC1=C2CC[C@]2(C)[C@@H]([C@H](C)[C@@H]3CC=C(C)C(=O)O3)CC[C@@]12C | > 50 µg/mL | > 20 µM | > 98 µM
13 | CC(=O)O[C@@H]1C[C@H]([C@H](C)[C@H]2OC(=O)C(C)=C[C@@H]2O)[C@@]2(C)CCC3=C(CC[C@@H]4C(=C3)C=CC(=O)OC4(C)C)[C@]12C | 50 µg/mL (≈ 92.8 µM) | 7 µM | 22 µM
14 | CC1=C[C@H](O)[C@@H]([C@@H](C)[C@H]2CC[C@@]3(C)C4=C(CC[C@]23C)[C@@]2(C)CC[C@H](O)C(C)(C)[C@@H]2CC4)OC1=O | > 50 µg/mL | > 21 µM | 36 µM
15 | CC1=CC[C@@H]([C@@H](C)[C@H]2CC[C@@]3(C)C4=CC[C@H]5C(C)(C)OC[C@@]5(CCC(=O)O)C4=CC[C@]23C)OC1=O | > 50 µg/mL | 5.1 µM | > 104 µM
16 | CC1=CC[C@]2(OC1=O)O[C@H]1O[C@H]3C[C@@]14[C@H](CC[C@@]4(C)C1=C3C=C3C=CC(=O)OC(C)(C)[C@@H]3CC1)[C@@H]2C | > 50 µg/mL | > 20 µM | > 102 µM
17 | CC1=C[C@H](O)[C@@H]([C@@H](C)[C@H]2C[C@@H](O)[C@@]3(C)C4=C(C=C5C=CC(=O)OC(C)(C)[C@@H]5CC4)CC[C@]23C)OC1=O | > 50 µg/mL | > 20 µM | 39 µM
18 | COC(=O)CC[C@]1(COC(C)=O)C2=CC[C@]3(C)[C@@H]([C@H](C)[C@@H]4CC=C(C)C(=O)O4)CC[C@@]3(C)C2=CC[C@H]1C(C)(C)O | 50 µg/mL (≈ 89.8 µM) | 8.1 µM | 32 µM
19 | CC1=CC[C@@H]([C@@H](C)[C@H]2CC[C@@]3(C)C4=C(CC[C@]23C)[C@@]2(CO)CC[C@H](O)C(C)(C)[C@@H]2CC4)OC1=O | > 50 µg/mL | > 21 µM | > 106 µM
20 | CC(=O)O[C@@H]1C[C@H]([C@H](C)[C@@H]2CC=C(C)C(=O)O2)[C@@]2(C)CCC3=C(CC[C@@H]4C(=C3)C=CC(=O)OC4(C)C)[C@]12C | > 50 µg/mL | 18 µM | 11 µM

Row | SMILES | MIC [1] | IC50 (Plasmodium falciparum) | IC50 (Vero)
21 | CC1=CC[C@@H]([C@@H](C)[C@H]2C[C@@H](O)[C@@]3(C)C4=C(C=C5C=CC(=O)O[C@@]5(C(C)(C)O)CC4)CC[C@]23C)OC1=O | > 50 µg/mL | > 20 µM | > 101 µM
22 | CC1=CC[C@@H]([C@@H](C)[C@H]2CC[C@@]3(C)C4=C(CC[C@]23C)[C@@]2(C)CC[C@H](O)C(C)(C)[C@@H]2CC4)OC1=O | > 50 µg/mL | > 22 µM | > 110 µM
23 | CC1=CC[C@@H]([C@@H](C)[C@H]2CC[C@@]3(C)C4=C(C=C5C=CC(=O)OC(C)(C)[C@@H]5CC4)CC[C@]23C)OC1=O | > 50 µg/mL | 18 µM | > 108 µM
24 | CC1=CC[C@@H]([C@@H](C)[C@H]2C[C@@H](O)[C@@]3(C)C4=C(C=C5C=CC(=O)OC(C)(C)[C@@H]5CC4)[C@@H](O)C[C@]23C)OC1=O | > 50 µg/mL | > 20 µM | > 101 µM
25 | CC(=O)OC[C@]12CCC(=O)C(C)(C)[C@@H]1CCC1=C2CC[C@]2(C)[C@@H]([C@H](C)[C@@H]3CC=C(C)C(=O)O3)CC[C@@]12C | > 50 µg/mL | > 20 µM | > 98 µM
26 | C[C@H]1[C@@H](O)O[C@@H]2O[C@@]3(C)CC[C@H]4[C@H](C)CC[C@@H]1[C@@]24OO3 [ARTENIMOL] |  | 0.0028 µM | 
27 | CC(=O)OC(C)(C)[C@@H]1CC=C2C(=CC[C@]3(C)[C@@H]([C@H](C)[C@@H]4CC=C(C)C(=O)O4)CC[C@@]23C)[C@@]12CCC(=O)OC2 | 50 µg/mL (≈ 95.3 µM) | 7.7 µM | 38 µM
28 | CC(=O)O[C@@H]1C[C@H]([C@H](C)[C@@H]2CC=C(C)C(=O)O2)[C@@]2(C)CCC3=C(CC[C@]4(C(C)(C)O)OC(=O)C=CC4=C3)[C@]12C | > 50 µg/mL | > 19 µM | 33 µM
29 | COC(=O)CC[C@]1(COC(C)=O)C2=C(CC[C@H]1C(C)(C)O)[C@]1(C)CC[C@H]([C@H](C)[C@@H]3CC=C(C)C(=O)O3)[C@@]1(C)CC2 | 12.5 µg/mL (≈ 22.4 µM) | 15 µM | 11 µM
30 | NNC(=O)c1ccncc1 [ISONIAZID] | 0.047 µg/mL (≈ 0.343 µM) |  | 
31 | CC(=O)O[C@@H]1C[C@H]([C@H](C)[C@H]2OC(=O)C(C)=C[C@@H]2O)[C@@]2(C)CC(=O)C3=C(CC[C@@H]4C(=C3)C=CC(=O)OC4(C)C)[C@]12C | > 50 µg/mL | > 18 µM | > 90 µM
32 | CC(=O)OC[C@]12CC[C@H](O)C(C)(C)[C@@H]1CCC1=C2CC[C@]2(C)[C@@H]([C@H](C)[C@H]3OC(=O)C(C)=C[C@@H]3O)CC[C@@]12C | > 50 µg/mL | 6.6 µM | 34 µM
33 | CC(=O)O[C@@H]1C[C@H]([C@H](C)[C@H]2OC(=O)C(C)=C[C@@H]2O)[C@@]2(C)C[C@H](O)C3=C(CC[C@@H]4C(=C3)C=CC(=O)OC4(C)C)[C@]12C | > 50 µg/mL | > 18 µM | > 90 µM
34 | CC1=CC[C@@H]([C@@H](C)[C@H]2C[C@@H](O)[C@@]3(C)C4=C(C=C5C=CC(=O)OC(C)(C)[C@@H]5CC4)CC[C@]23C)OC1=O | 50 µg/mL (≈ 104 µM) | 12 µM | 42 µM
35 | CC(=O)O[C@@H]1C[C@H]([C@H](C)[C@@H]2CC=C(C)C(=O)O2)[C@@]2(C)C[C@H](O)C3=C(CC[C@@H]4C(=C3)C=CC(=O)OC4(C)C)[C@]12C | > 50 µg/mL | > 19 µM | 34 µM
36 | CC(=O)[C@H]1C[C@@H](O)[C@@]2(C)C3=C(C=C4C=CC(=O)OC(C)(C)[C@@H]4CC3)CC[C@]12C | > 50 µg/mL | > 26 µM | > 130 µM
37 | CC(=O)O[C@]12CCC(=O)OC(C)(C)[C@@H]1CC=C1[C@]3(C)CC[C@H]([C@H](C)[C@@H]4CC=C(C)C(=O)O4)[C@@]3(C)C[C@H]3O[C@@]132 | > 50 µg/mL | > 18 µM | > 92 µM
38 | CC(=O)OC[C@@]1(CCC(=O)O)C2=CC[C@]3(C)[C@@H]([C@H](C)[C@@H]4CC=C(C)C(=O)O4)CC[C@@]3(C)C2=CC[C@H]1C(C)(C)O | > 50 µg/mL | 5.5 µM | 88 µM
39 | CC(=O)OC(C)(C)[C@@H]1CC=C2C(=CC[C@]3(C)[C@@H]([C@H](C)[C@H]4OC(=O)C(C)=C[C@@H]4O)CC[C@@]23C)[C@@]12CCC(=O)OC2 | > 50 µg/mL | > 18 µM | > 92 µM
40 | CC(=O)O[C@@H]1C[C@H]([C@H](C)[C@@H]2CC=C(C)C(=O)O2)[C@@]2(C)C[C@H](O)C3=C(CC[C@H]4C(C)(C)OC(=O)C=C[C@]45O[C@@H]35)[C@]12C | > 50 µg/mL | > 18 µM | > 90 µM
